ChEMBL document CHEMBL1125770, “Synthesis and antitumor properties of activated cyclophosphamide analogues” (J Med Chem, 1991)

What was measured:
[1] = tested on: P388; test: In vitro antitumor activity against cyclophosphamide-resistant P388/CP cells; type: functional, Mus musculus
In short: (§1)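 Clonogenic assay on L1210 and P388 leukemia cells, wild-type (/O) and cyclophosphamide-resistant (/CP) lines, with 1-h drug exposure. LC99 is the concentration that cuts colony formation to 1% of control. It comes from linear regression of log survival vs concentration, at least three determinations.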

[2] = Half-life in 4:6 acetone/ 1.0 M HEPES buffer, pH 7.4, 37 degree celsius; type: ADME
In short: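 Generation of 4 from the 4-hydroxy compounds followed by ³¹P NMR in 4:6 acetone/1.0 M HEPES, pH 7.4, 37 °C; half-time of phosphoramide mustard release recorded.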

[3] = tested on: L1210; test: In vivo antitumor activity against intraperitoneal murine wild type L1210 Leukemia cells at 170 umol/kg; type: functional, Mus musculus
In short: (§2)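 NCI L1210 protocol. Tumor propagated in DBA/2 mice; tests done in B6D2F1 mice, six per group, given 10⁶ L1210 cells ip. One ip dose of drug suspended in 2% (carboxymethyl)cellulose (or vehicle alone) given 24 h later. Survival followed daily for 30 days. %T/C = 100 × treated/control survival time.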

[4] = tested on: L1210; test: In vitro antitumor activity against wild-type L1210/0 cells; type: functional, Mus musculus; in short: as §1
[5] = tested on: P388; test: In vitro antitumor activity against wild-type P388/0 cells; type: functional, Mus musculus; in short: as §1
[6] = tested on: L1210; test: In vivo antitumor activity against intraperitoneal murine wild type L1210 Leukemia cells at 340 umol/kg; type: functional, Mus musculus; in short: as §2
[7] = tested on: P388; test: Resistance factor for LC99 of resistant (P388/CP) to that of LC99 for wild type (P388/0).; type: functional, Mus musculus
In short: (§3)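 Resistance factor is LC99 in the cyclophosphamide-resistant line divided by LC99 in the matching wild-type line. Each LC99 comes from a clonogenic assay with 1-h drug exposure, by linear regression of log survival vs concentration, at least three determinations.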

[8] = tested on: L1210; test: In vivo antitumor activity against intraperitoneal murine cyclophosphamide resistant L1210 Leukemia cells at 340 umol/kg; type: functional, Mus musculus; in short: as §2
[9] = tested on: L1210; test: In vitro antitumor activity against cyclophosphamide-resistant L1210/CP cells; type: functional, Mus musculus; in short: as §1
[10] = tested on: L1210; test: In vivo antitumor activity against intraperitoneal murine cyclophosphamide resistant L1210 Leukemia cells at 170 umol/kg; type: functional, Mus musculus; in short: as §2
[11] = tested on: L1210; test: In vivo antitumor activity against intraperitoneal murine cyclophosphamide resistant L1210 Leukemia cells at 680 umol/kg; type: functional, Mus musculus; in short: as §2
[12] = tested on: L1210; test: In vivo antitumor activity against intraperitoneal murine wild type L1210 Leukemia cells at 510 umol/kg; type: functional, Mus musculus; in short: as §2
[13] = tested on: L1210; test: Resistance factor for LC99 of resistant (L1210/CP) to that of LC99 for wild type (L1210/0).; type: functional, Mus musculus; in short: as §3
[14] = tested on: L1210; test: In vivo antitumor activity against intraperitoneal murine wild type L1210 Leukemia cells at 680 umol/kg; type: functional, Mus musculus; in short: as §2
[15] = tested on: L1210; test: In vivo antitumor activity against intraperitoneal murine cyclophosphamide resistant L1210 Leukemia cells at 510 umol/kg; type: functional, Mus musculus; in short: as §2

SMILES	LC99 [1]	half-life [2]	T/C [3]	LC99 [4]	LC99 [5]	T/C [6]	RF [7]	T/C [8]	LC99 [9]	T/C [10]	T/C [11]	T/C [12]	RF [13]	T/C [14]	T/C [15]
O=[P@]1(N(CCCl)CCCl)N[C@H](OO)C[C@@H](c2ccncc2)O1	23 µM	110 min	130%	53 µM	44 µM	150%	0.5	131%	57 µM	119%	150%	160%	1.1	190%	138%
O=[P@]1(N(CCCl)CCCl)N[C@H](OO)C[C@@H](c2ccccc2)O1	15 µM	130 min	117%	9 µM	6 µM	144%	2.5		29 µM				3.2		
O=[P@]1(N(CCCl)CCCl)N[C@H](OO)C[C@@H](c2cccnc2)O1	34 µM	105 min		36 µM	33 µM		1		56 µM				1.6		
C[C@@H]1C[C@@H](OO)N[P@](=O)(N(CCCl)CCCl)O1	69 µM	> 500 min		39 µM	26 µM	138%	2.7		180 µM				4.6		
O=[P@]1(N(CCCl)CCCl)N[C@H](OO)C[C@@H](CCc2ccccc2)O1	5 µM	> 500 min		13 µM	10 µM	106%	0.5		9 µM				0.7		
O=[P@]1(N(CCCl)CCCl)N[C@H](OO)C[C@@H](c2ccc(F)cc2)O1	5 µM	205 min		7 µM	6 µM	163%	1.2		8 µM			188%	1.2		
O=[P@@]1(N(CCCl)CCCl)N[C@H](OO)C[C@@H](c2ccccc2)O1	21 µM	92 min		20 µM	16 µM		1.3		26 µM				1.3		
CC(C)[C@@H]1C[C@@H](OO)N[P@](=O)(N(CCCl)CCCl)O1		> 500 min		110 µM	61 µM		0.7		86 µM				1		
Cc1ccc([C@@H]2C[C@@H](OO)N[P@](=O)(N(CCCl)CCCl)O2)cc1	3 µM	240 min		5 µM	3 µM	150%	1		6 µM			175%	1.2	175%	
O=[N+]([O-])c1ccc([C@@H]2C[C@@H](OO)N[P@](=O)(N(CCCl)CCCl)O2)cc1	3 µM	190 min		8 µM	7 µM	163%	0.4		8 µM			185%	1	205%	
O=P1(N(CCCl)CCCl)NCCCO1 (stereo not given) [CYCLOPHOSPHAMIDE ANHYDROUS]			150%					95%		105%		208%			110%
O=P1(N(CCCl)CCCl)NC(OO)CCO1 (stereo not given) [PERFOSFAMIDE]	60 µM	15 min	140%	8 µM	6 µM	171%	10	110%	140 µM	115%			17		
